Key:
[1] = Selectivity index, ratio of IC50 for african green monkey Vero cells to IC50 for chloroquine-sensitive Plasmodium falciparum D6; assay type: toxicity, cell-based; conditions: read-out: Ratio IC50
Outline: (§1)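 SI is the IC50 for cytotoxicity to Vero cells (monkey kidney fibroblasts) divided by the antimalarial IC50 against the named P. falciparum clone. Cytotoxicity was tested up to 60 μM.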

Plasmodium falciparum [2] = assay: Ratio of chloroquine IC50 to compound IC50 for chloroquine-sensitive Plasmodium falciparum D6; assay type: functional
[3] = Selectivity index, ratio of IC50 for african green monkey Vero cells to IC50 for chloroquine-resistant Plasmodium falciparum W2; assay type: toxicity, cell-based; conditions: read-out: Ratio IC50; outline: as §1
Vero [4] = assay: Cytotoxicity against african green monkey Vero cells up to 60 uM after 48 hrs by neutral red assay; assay type: cell-based; conditions: chlorocebus sabaeus
Outline: (§2)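 Mammalian cell cytotoxicity was measured as IC50 in Vero (monkey kidney fibroblasts), LLC-PK11 (pig kidney epithelial) and HepG2 (human hepatoma) cells. The highest concentration tested was 60 μM. Values are the mean of two independent experiments ± SD.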

Plasmodium falciparum [5] = assay: Ratio of artemesin IC50 to compound IC50 for chloroquine-sensitive Plasmodium falciparum D6; assay type: functional
Plasmodium falciparum [6] = assay: Antiplasmodial activity against chloroquine-sensitive Plasmodium falciparum D6 infected in red blood cells after 72 hrs by parasitic LDH assay; assay type: functional, organism-based; conditions: D6, 72 h
Plasmodium falciparum [7] = assay: Antiplasmodial activity against chloroquine-resistant Plasmodium falciparum W2 infected in red blood cells after 72 hrs by parasitic LDH assay; assay type: functional, organism-based; conditions: W2, 72 h
HepG2 [8] = assay: Cytotoxicity against human HepG2 cells after 48 hrs by neutral red assay; assay type: cell-based; conditions: HepG2, 48 h; outline: as §2
Plasmodium falciparum [9] = assay: Ratio of chloroquine IC50 to compound IC50 for chloroquine-resistant Plasmodium falciparum W2; assay type: functional
[10] = Cytotoxicity against pig LLC-PK11 cells after 48 hrs by neutral red assay; assay type: cell-based; conditions: Sus scrofa, LLC-PK11, 48 h; outline: as §2
Vero [11] = assay: Cytotoxicity against african green monkey Vero cells after 48 hrs by neutral red assay; assay type: cell-based; conditions: chlorocebus sabaeus; outline: as §2
[12] = Cytotoxicity against pig LLC-PK11 cells up to 60 uM after 48 hrs by neutral red assay; assay type: cell-based, Sus scrofa; conditions: llc-pk11, 48 h; outline: as §2
HepG2 [13] = assay: Cytotoxicity against human HepG2 cells up to 60 uM after 48 hrs by neutral red assay; assay type: cell-based; conditions: hepg2, 48 h; outline: as §2

Row | Structure (SMILES) | selectivity ratio [1] | Ratio IC50 (Plasmodium falciparum [2]) | selectivity ratio [3] | Activity (Vero [4]) | Ratio IC50 (Plasmodium falciparum [5]) | IC50 (Plasmodium falciparum [6]) [nM] | IC50 (Plasmodium falciparum [7]) [nM] | IC50 (HepG2 [8]) [nM] | Ratio IC50 (Plasmodium falciparum [9]) | IC50 [10] [nM] | IC50 (Vero [11]) [nM] | Activity [12] | Activity (HepG2 [13])
1 | Cc1cc(NCCCNc2ccnc3cc(Cl)ccc23)nc(N2CCN(C)CC2)n1 | > 8570 | 6 | > 1000 | Non-toxic | 2 | 7 | 60 | 26700 | 6 | 34600 | – | – | –
2 | Cc1cc(Cl)nc(NCCCCCCNc2ccnc3cc(Cl)ccc23)n1 | 353 | – | 85.2 | – | – | 140 | 580 | 8100 | – | 24000 | 49400 | – | –
3 | C[C@@H]1CC[C@H]2[C@@H](C)C(=O)O[C@@H]3O[C@@]4(C)CC[C@@H]1[C@]32OO4 [ARTEMISININ] | – | – | – | Non-toxic | – | – | – | – | – | – | – | Non-toxic | Non-toxic
4 | Cc1cc(NCCCNc2ccnc3cc(Cl)ccc23)nc(Cl)n1 | > 184 | – | > 85 | Non-toxic | – | 330 | 700 | – | – | – | – | Non-toxic | Non-toxic
5 | Cc1cc(NCCNc2ccnc3cc(Cl)ccc23)nc(Cl)n1 | > 370 | – | > 120 | Non-toxic | – | 160 | 500 | – | – | – | – | Non-toxic | Non-toxic
6 | Cc1cc(Cl)nc(NCCCNc2ccnc3cc(Cl)ccc23)n1 | > 250 | – | > 51.3 | Non-toxic | – | 240 | 1170 | – | – | – | – | Non-toxic | Non-toxic
7 | Cc1cc(NCCNc2ccnc3cc(Cl)ccc23)nc(N2CCOCC2)n1 | > 3000 | – | > 444 | Non-toxic | – | 20 | 140 | – | – | – | – | Non-toxic | Non-toxic
8 | CCN1CCN(c2nc(C)cc(NCCCCNc3ccnc4cc(Cl)ccc34)n2)CC1 | 1620 | – | 1620 | – | – | 20 | 20 | 15400 | 6 | 10700 | 32400 | – | –
9 | Cc1cc(NCCCNc2ccnc3cc(Cl)ccc23)nc(N2CCCCC2)n1 | > 3000 | – | > 285 | Non-toxic | – | 20 | 210 | – | – | – | – | Non-toxic | Non-toxic
10 | Cc1cc(NCCCCNc2ccnc3cc(Cl)ccc23)nc(Cl)n1 | > 500 | – | > 88 | Non-toxic | – | 120 | 680 | – | – | – | – | Non-toxic | Non-toxic
11 | Cc1cc(NCCCCCCNc2ccnc3cc(Cl)ccc23)nc(N2CCN(C)CC2)n1 | 1480 | 6 | 650 | – | 2 | 7 | 16 | 6300 | 6 | 7200 | 10400 | – | –
12 | Cc1cc(NCCCCCCNc2ccnc3cc(Cl)ccc23)nc(Cl)n1 | 74.3 | – | 60.6 | – | – | 440 | 540 | 9100 | – | 15800 | 32700 | – | –
13 | COc1cccc2c1C(=O)c1c(O)c3c(c(O)c1C2=O)C[C@@](O)(C(=O)CO)C[C@@H]3O[C@H]1C[C@H](N)[C@H](O)[C@H](C)O1 [DOXORUBICIN] | – | – | – | – | – | – | – | 1000 | – | 1050 | 8600 | – | –
14 | Cc1cc(Cl)nc(NCCNc2ccnc3cc(Cl)ccc23)n1 | 205 | – | 53.1 | – | – | 210 | 810 | 43000 | – | 42300 | 43000 | – | –
15 | Cc1cc(Cl)nc(NCCCCNc2ccnc3cc(Cl)ccc23)n1 | > 353 | – | > 94 | Non-toxic | – | 170 | 640 | 46400 | – | – | – | Non-toxic | –
16 | Cc1cc(NCCCCCCNc2ccnc3cc(Cl)ccc23)nc(N2CCOCC2)n1 | 503 | – | 107 | – | – | 30 | 140 | 6400 | – | 11100 | 15100 | – | –
17 | Cc1cc(NCCCCCCNc2ccnc3cc(Cl)ccc23)nc(N2CCCCC2)n1 | 146 | – | 88 | – | – | 60 | 100 | 6400 | – | 6300 | 8800 | – | –
18 | Cc1cc(NCCCNc2ccnc3cc(Cl)ccc23)nc(N2CCOCC2)n1 | > 3000 | – | > 1200 | Non-toxic | – | 20 | 50 | 26200 | 6 | 35700 | – | – | –
19 | Cc1cc(NCCCCNc2ccnc3cc(Cl)ccc23)nc(N2CCCCC2)n1 | > 3000 | – | > 666 | Non-toxic | – | 20 | 90 | – | 6 | – | – | Non-toxic | Non-toxic
20 | Cc1cc(NCCCCNc2ccnc3cc(Cl)ccc23)nc(N2CCN(C)CC2)n1 | > 3000 | – | > 3000 | Non-toxic | – | 20 | 20 | 29500 | 6 | 34600 | – | – | –

Source: ChEMBL document CHEMBL2086283, “Novel 4-aminoquinoline-pyrimidine based hybrids with improved in vitro and in vivo antimalarial activity” (ACS Med Chem Lett, 2012)
